Measured values pooled from the literature.
Each line is one published result; the experiments were not run side by side.
DHFR: Dihydrofolate reductase (DHFR, Homo sapiens, UniProt P00374)
TOP2A: DNA topoisomerase 2-alpha (TOP2A, Homo sapiens, UniProt P11388)
HTR2B: 5-hydroxytryptamine receptor 2B (HTR2B, Homo sapiens, UniProt P41595)
FAAH: Fatty-acid amide hydrolase 1 (FAAH, Homo sapiens, UniProt O00519)
HTR2C: 5-hydroxytryptamine receptor 2C (HTR2C, Homo sapiens, UniProt P28335)

| SMILES | target | assay | IC50 |
| --- | --- | --- | --- |
| S=C(NCc1ccccc1)NN=Cc1ccc(N2CCCCC2)cc1 | DHFR | enzyme activity, inhibitor | 31.3 µM |
| O=c1nc(SCc2cc(F)cc(C(F)(F)F)c2)nc(SCc2ccc3ncsc3c2)[nH]1 | TOP2A | enzyme activity, inhibitor | 36.3 µM |
| S=C(NN=Cc1ccc(N2CCCCC2)cc1)Nc1cccc(Cl)c1Cl | DHFR | enzyme activity, inhibitor | 47.3 µM |
| Cc1cccc(OCCCC(=O)N2CCNCc3ccccc32)c1 | HTR2B | calcium signal, antagonist | 16.9 µM |
| O=c1nc(SCc2cc(F)cc(C(F)(F)F)c2)nc(SCc2nc3ccccc3[nH]2)[nH]1 | TOP2A | enzyme activity, inhibitor | 31.7 µM |
| S=C(NCc1ccc(Cl)cc1)NN=Cc1ccc(N2CCCCC2)cc1 | DHFR | enzyme activity, inhibitor | 20.6 µM |
| O=c1cc(-c2ccc(O)cc2)oc2c([C@@H]3OC[C@H](O)[C@H](O)[C@H]3O)c(O)c([C@@H]3O[C@H](CO)[C@@H](O)[C@H](O)[C@H]3O)c(O)c12 | Calcium/calmodulin-dependent protein kinase type II subunit alpha (CAMK2A, Homo sapiens, UniProt Q9UQM7) | enzyme activity, inhibitor | 86.1 µM |
| O=C(O)/C=C/c1ccc(O)c(O)c1 | DHFR | enzyme activity, inhibitor, absorbance | 105 µM |
| S=C(NCCc1ccccc1)NN=Cc1ccc(N2CCCCC2)cc1 | DHFR | enzyme activity, inhibitor | 22.9 µM |
| O=C(Nc1ccc(-c2cccc3cccnc23)cc1)C1CCN(S(=O)(=O)c2ccccc2Cl)CC1 | FAAH | enzyme activity, inhibitor, fluorescence | 0.135 µM |
| Cc1nc(CSc2nc(SCc3cc(F)cc(C(F)(F)F)c3)nc(=O)[nH]2)cs1 | TOP2A | enzyme activity, inhibitor | 55 µM |
| O=C(Nc1ccc(-c2ccnc3ccccc23)cc1)C1CCN(S(=O)(=O)c2ccccc2Cl)CC1 | FAAH | enzyme activity, inhibitor, fluorescence | 0.0887 µM |
| S=C(NN=Cc1ccc(N2CCCCC2)cc1)Nc1ccccc1 | DHFR | enzyme activity, inhibitor | 15.6 µM |
| CC(C)NCC(COc1cccc2ccccc12)OC(=O)C=Cc1ccc(O)c(O)c1 (stereo not drawn) | DHFR | enzyme activity, inhibitor, absorbance | 0.048 µM |
| O=C1C(N2CCC(c3cn[nH]n3)C2)CCN1c1cccc(Cl)c1 (stereo not drawn) | HTR2B | calcium signal, antagonist | 7.25 µM |
| O=C(C=Cc1ccc(O)c(O)c1)OCCc1ccccc1 | DHFR | enzyme activity, inhibitor, absorbance | 11.5 µM |
| CN(C(=O)c1cn[nH]n1)C1CCN(CCc2cccc(Cl)c2Cl)C1 (stereo not drawn) | HTR2B | calcium signal, antagonist | 5.53 µM |
| Nc1nc(N)c(OCCCOc2ccccc2CCC(=O)O)c(-c2ccc(C(F)(F)F)cc2)n1 | DHFR | enzyme activity, inhibitor | > 5 µM |
| O=C(C=Cc1ccc(O)c(O)c1)Oc1ccccc1 | DHFR | enzyme activity, inhibitor, absorbance | 15.4 µM |
| S=C(NN=Cc1ccc(N2CCCCC2)cc1)Nc1c(Cl)cccc1Cl | DHFR | enzyme activity, inhibitor | 36.3 µM |
| COc1ccccc1CC1CCN(CC(=O)c2cc(C)[nH]c2C)C1 (stereo not drawn) | HTR2C | calcium signal, antagonist | 23 µM |
| O=c1nc(SCc2cc(F)cc(C(F)(F)F)c2)nc(SCc2ccc3sccc3c2)[nH]1 | TOP2A | enzyme activity, inhibitor | 13.3 µM |
| Cc1[nH]c2ccccc2c1C(=O)C(C)N1CCC(c2nccn2C)C1 (stereo not drawn) | HTR2B | calcium signal, antagonist | 0.0369 µM |
| O=C(Nc1ccc(-c2cnc3ccccc3c2)cc1)C1CCN(S(=O)(=O)c2ccccc2Cl)CC1 | FAAH | enzyme activity, inhibitor, fluorescence | 0.016 µM |
| Cc1[nH]c2ccccc2c1SCCNC(=O)C1NCCC1C1CC1 (stereo not drawn) | HTR2C | calcium signal, antagonist | 38.2 µM |
| O=C(Nc1ccc(-c2ccc3ncccc3c2)cc1)C1CCN(S(=O)(=O)c2ccccc2Cl)CC1 | FAAH | enzyme activity, inhibitor, fluorescence | 0.0508 µM |
| Cc1[nH]c2ccccc2c1SCCNC(=O)CN1CCC(C)C1 (stereo not drawn) | HTR2B | calcium signal, antagonist | 3.68 µM |
| Cc1cccc(C)c1NC(=S)NN=Cc1ccc(N2CCCCC2)cc1 | DHFR | enzyme activity, inhibitor | 18.3 µM |
| Cc1cccc(C(CO)N2CCN(Cc3cc(O)ccc3Cl)CC2)c1 (stereo not drawn) | HTR2B | calcium signal, antagonist | 0.691 µM |
| O=[N+]([O-])c1ccc(NC(=S)NN=Cc2ccc(N3CCCCC3)cc2)cc1 | DHFR | enzyme activity, inhibitor | 16.2 µM |
